Source: ChEMBL document CHEMBL5696442, “Discovery of type II inhibitors of TGFβ-activated kinase 1 (TAK1) and mitogen-activated protein kinase kinase kinase kinase 2 (MAP4K2)” (J Med Chem, 2015)

Tests used:
[1] = molecular target: Tyrosine-protein kinase ABL2 (Homo sapiens, UniProt P42684); test: Inhibition of ARG Lys1 labeling site in human Huh-7 cell lysate at 1 uM by KiNativ Profiling analysis relative to control; type: subcellular
[2] = molecular target: Dual specificity mitogen-activated protein kinase kinase 1 (Homo sapiens) (UniProt Q02750); test: Inhibition of MAP2K1 Lys2 labeling site harbouring IMHRDVKPSNILVNSR in human A-375 cells at 0.05 uM by KiNativ Profiling analysis relative to control; type: cell-based
[3] = molecular target: Serine/threonine-protein kinase 38-like (Homo sapiens) (UniProt Q9Y2H1); test: Inhibition of NDR2 Lys2 labeling site in human A-375 cells at 0.05 uM by KiNativ Profiling analysis relative to control; type: cell-based
[4] = molecular target: T1, Serine/threonine-protein kinase TAO2 (Homo sapiens) (UniProt Q9UL54); test: Inhibition of TAO2 Lys2 labeling site in human A-375 cells at 5 uM by KiNativ Profiling analysis relative to control; type: cell-based
T1 sequence (whole entry): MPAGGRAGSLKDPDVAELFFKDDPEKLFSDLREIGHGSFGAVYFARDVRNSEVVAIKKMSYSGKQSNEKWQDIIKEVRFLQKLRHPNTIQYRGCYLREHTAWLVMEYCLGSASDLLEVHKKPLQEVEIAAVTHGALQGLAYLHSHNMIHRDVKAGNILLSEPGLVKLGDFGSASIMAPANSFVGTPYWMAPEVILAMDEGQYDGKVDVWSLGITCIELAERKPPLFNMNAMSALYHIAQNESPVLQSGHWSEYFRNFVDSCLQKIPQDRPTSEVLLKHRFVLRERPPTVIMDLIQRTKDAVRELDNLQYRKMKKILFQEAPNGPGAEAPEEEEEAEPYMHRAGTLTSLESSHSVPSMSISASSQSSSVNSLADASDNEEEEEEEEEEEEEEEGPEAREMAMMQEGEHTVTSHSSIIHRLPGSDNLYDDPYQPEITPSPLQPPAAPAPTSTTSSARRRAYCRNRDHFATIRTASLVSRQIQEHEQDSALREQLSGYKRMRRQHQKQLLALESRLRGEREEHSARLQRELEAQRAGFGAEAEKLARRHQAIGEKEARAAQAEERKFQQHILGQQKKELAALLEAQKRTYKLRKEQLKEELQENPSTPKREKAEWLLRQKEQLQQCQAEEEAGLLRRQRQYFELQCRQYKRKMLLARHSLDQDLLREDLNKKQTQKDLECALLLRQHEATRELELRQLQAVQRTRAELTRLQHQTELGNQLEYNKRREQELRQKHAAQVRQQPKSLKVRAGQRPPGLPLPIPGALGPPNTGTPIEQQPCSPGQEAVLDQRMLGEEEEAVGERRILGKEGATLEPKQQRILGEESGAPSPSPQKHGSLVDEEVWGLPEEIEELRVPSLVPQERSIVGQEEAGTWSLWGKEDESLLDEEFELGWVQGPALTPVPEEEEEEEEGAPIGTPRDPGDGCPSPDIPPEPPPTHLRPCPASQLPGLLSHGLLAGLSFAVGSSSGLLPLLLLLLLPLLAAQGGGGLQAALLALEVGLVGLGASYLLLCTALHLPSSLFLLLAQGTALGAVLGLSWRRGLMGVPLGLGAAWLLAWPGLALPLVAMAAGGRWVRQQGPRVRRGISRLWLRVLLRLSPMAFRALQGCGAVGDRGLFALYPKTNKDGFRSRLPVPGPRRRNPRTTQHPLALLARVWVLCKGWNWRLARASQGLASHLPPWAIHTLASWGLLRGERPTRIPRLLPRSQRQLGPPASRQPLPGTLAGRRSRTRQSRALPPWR

[5] = molecular target: Ribosomal protein S6 kinase alpha-3 (Homo sapiens) (UniProt P51812); test: Inhibition of RSK2 domain2 Lys2 labeling site in human A-375 cells at 0.5 uM by KiNativ Profiling analysis relative to control; type: cell-based
Procedure, shortened: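 Live A375 melanoma cells treated with compound at 5 or 0.5 μM, then lysed. Lysate kinases were labeled with a lysine-reactive ATP or ADP-biotin probe. Inhibition was read as protection of labeling sites from the probe.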

[6] = molecular target: T2, Aurora kinase A (Homo sapiens) (UniProt O14965); test: Inhibition of AurA Lys2 labeling site in human A-375 cells at 5 uM by KiNativ Profiling analysis relative to control; type: cell-based
T2 sequence (whole entry): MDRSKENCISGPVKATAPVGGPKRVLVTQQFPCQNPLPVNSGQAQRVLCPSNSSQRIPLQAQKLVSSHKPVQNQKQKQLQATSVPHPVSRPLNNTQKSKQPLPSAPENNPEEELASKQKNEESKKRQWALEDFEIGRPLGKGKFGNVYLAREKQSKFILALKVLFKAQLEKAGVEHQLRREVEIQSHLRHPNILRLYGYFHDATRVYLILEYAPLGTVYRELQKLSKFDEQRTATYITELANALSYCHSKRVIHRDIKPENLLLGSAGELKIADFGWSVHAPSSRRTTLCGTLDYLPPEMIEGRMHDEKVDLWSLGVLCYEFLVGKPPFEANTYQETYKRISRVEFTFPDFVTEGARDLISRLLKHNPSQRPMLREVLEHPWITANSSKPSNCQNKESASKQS
Procedure, shortened: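 Live A375 melanoma cells were treated with compound at 5 or 0.5 μM, then lysed. The lysates were labeled with a lysine-reactive ATP or ADP-biotin probe. Kinase protection from probe labeling was measured by KiNativ.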

[7] = molecular target: T3, Serine/threonine-protein kinase STK11 (Homo sapiens) (UniProt Q15831); test: Inhibition of LKB1 Lys2 labeling site in human A-375 cells at 0.05 uM by KiNativ Profiling analysis relative to control; type: cell-based
T3 sequence (whole entry): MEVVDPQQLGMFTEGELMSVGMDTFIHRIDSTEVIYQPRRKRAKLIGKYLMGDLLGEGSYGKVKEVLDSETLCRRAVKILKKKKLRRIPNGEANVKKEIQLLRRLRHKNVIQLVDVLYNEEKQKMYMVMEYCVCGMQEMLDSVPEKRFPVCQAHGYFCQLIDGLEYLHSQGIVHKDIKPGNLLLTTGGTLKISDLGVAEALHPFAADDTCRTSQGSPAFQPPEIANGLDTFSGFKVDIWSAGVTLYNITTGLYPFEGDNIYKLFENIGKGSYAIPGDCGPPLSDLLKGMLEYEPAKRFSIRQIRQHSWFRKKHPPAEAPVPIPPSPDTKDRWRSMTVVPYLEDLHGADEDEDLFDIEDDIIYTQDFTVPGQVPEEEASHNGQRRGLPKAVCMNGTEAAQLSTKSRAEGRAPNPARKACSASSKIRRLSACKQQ

[8] = molecular target: Serine/threonine-protein kinase WNK2 (Homo sapiens) (UniProt Q9Y3S1); test: Inhibition of Wnk2 ATP Loop labeling site in human A-375 cells at 0.5 uM by KiNativ Profiling analysis relative to control; type: cell-based
[9] = molecular target: Serine/threonine-protein kinase SIK3 (Homo sapiens) (UniProt Q9Y2K2); test: Inhibition of QSK Lys2 labeling site in human A-375 cells at 0.5 uM by KiNativ Profiling analysis relative to control; type: cell-based
Sequence of Serine/threonine-protein kinase SIK3 (Homo sapiens) (Q9Y2K2 whole entry, looked up): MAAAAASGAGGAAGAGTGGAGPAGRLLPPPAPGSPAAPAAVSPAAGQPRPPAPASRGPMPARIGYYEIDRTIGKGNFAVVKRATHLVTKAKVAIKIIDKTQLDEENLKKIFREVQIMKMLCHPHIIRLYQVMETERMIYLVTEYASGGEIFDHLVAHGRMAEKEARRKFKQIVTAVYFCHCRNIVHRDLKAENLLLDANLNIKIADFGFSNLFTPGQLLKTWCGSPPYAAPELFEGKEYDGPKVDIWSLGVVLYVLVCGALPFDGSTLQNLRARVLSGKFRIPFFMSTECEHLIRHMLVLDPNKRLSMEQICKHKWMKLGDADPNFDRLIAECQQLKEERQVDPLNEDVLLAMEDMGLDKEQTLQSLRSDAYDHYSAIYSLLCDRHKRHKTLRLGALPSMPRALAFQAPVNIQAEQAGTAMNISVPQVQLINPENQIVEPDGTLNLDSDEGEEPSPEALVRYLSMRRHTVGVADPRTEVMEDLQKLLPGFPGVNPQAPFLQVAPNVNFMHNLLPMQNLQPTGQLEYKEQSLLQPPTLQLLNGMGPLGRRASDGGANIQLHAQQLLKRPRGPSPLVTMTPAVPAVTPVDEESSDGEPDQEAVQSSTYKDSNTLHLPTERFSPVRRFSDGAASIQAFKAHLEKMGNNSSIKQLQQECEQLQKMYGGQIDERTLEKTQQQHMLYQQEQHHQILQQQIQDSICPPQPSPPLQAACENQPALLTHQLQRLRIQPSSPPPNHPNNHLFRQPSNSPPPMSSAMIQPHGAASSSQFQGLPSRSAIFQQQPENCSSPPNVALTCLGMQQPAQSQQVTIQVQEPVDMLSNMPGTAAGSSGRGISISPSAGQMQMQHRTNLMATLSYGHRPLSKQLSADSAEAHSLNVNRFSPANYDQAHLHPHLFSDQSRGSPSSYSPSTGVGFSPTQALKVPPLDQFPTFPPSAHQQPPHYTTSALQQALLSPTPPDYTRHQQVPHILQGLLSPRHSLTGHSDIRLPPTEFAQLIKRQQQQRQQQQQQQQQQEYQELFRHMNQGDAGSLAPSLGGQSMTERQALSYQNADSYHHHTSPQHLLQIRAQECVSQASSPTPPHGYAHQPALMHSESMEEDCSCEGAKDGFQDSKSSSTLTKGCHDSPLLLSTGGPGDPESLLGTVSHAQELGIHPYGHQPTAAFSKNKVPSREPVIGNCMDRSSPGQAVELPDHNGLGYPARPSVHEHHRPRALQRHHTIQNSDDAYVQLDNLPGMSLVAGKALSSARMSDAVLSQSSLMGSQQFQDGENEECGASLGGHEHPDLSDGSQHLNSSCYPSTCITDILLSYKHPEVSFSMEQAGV

Sequence of Serine/threonine-protein kinase 38-like (Homo sapiens) (Q9Y2H1 2-464 limits assumed): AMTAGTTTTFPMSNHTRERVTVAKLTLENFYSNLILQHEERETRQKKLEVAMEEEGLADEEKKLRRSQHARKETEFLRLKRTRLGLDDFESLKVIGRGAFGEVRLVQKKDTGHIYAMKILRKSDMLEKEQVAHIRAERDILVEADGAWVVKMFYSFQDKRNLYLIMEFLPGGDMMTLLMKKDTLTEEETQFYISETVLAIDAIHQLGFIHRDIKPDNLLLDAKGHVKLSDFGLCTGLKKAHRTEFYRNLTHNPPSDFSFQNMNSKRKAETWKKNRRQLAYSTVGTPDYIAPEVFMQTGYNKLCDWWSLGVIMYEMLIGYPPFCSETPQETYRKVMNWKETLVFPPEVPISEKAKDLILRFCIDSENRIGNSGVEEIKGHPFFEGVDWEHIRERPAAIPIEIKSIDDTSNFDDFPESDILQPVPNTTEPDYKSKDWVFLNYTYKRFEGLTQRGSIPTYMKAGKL
Sequence of Tyrosine-protein kinase ABL2 (P42684 whole entry): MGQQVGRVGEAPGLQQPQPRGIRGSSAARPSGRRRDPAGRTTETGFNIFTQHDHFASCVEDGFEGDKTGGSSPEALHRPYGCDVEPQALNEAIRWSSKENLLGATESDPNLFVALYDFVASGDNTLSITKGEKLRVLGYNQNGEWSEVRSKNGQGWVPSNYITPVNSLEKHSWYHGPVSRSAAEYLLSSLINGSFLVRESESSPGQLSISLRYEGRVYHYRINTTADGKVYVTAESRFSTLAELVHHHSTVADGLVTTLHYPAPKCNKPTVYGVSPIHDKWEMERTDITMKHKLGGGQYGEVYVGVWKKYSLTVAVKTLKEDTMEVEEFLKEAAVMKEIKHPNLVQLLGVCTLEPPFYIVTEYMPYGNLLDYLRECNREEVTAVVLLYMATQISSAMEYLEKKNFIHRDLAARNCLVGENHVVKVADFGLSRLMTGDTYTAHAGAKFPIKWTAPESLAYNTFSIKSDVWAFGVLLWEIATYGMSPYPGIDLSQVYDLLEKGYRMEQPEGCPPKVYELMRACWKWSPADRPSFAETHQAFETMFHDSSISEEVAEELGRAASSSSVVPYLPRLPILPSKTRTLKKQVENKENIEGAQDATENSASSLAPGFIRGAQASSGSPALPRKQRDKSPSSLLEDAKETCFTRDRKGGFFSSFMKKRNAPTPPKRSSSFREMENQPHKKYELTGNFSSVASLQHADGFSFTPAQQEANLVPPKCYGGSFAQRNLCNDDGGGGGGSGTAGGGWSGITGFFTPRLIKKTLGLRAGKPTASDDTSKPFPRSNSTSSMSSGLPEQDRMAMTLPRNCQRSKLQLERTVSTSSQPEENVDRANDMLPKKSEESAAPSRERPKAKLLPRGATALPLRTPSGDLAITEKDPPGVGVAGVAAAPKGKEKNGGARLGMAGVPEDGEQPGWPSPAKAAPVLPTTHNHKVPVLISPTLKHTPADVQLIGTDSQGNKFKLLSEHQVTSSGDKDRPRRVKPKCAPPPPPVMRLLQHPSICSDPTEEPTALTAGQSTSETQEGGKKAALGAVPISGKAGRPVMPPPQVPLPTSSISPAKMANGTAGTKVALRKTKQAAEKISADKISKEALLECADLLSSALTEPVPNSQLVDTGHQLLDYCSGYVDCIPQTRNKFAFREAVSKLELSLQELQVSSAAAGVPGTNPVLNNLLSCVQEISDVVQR
Sequence of Dual specificity mitogen-activated protein kinase kinase 1 (Homo sapiens) (Q02750 whole entry): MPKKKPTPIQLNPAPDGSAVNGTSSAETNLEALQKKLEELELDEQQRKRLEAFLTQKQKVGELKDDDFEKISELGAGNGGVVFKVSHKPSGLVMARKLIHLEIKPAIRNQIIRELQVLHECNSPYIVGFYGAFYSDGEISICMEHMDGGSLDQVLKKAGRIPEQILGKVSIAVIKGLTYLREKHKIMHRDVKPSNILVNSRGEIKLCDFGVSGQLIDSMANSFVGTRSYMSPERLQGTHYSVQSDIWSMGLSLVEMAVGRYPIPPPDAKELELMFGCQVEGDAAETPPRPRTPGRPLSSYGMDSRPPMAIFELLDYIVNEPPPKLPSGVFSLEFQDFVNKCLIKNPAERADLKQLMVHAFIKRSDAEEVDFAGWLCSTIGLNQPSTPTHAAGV
Sequence of Ribosomal protein S6 kinase alpha-3 (Homo sapiens) (P51812 whole entry, the tested form may be a part): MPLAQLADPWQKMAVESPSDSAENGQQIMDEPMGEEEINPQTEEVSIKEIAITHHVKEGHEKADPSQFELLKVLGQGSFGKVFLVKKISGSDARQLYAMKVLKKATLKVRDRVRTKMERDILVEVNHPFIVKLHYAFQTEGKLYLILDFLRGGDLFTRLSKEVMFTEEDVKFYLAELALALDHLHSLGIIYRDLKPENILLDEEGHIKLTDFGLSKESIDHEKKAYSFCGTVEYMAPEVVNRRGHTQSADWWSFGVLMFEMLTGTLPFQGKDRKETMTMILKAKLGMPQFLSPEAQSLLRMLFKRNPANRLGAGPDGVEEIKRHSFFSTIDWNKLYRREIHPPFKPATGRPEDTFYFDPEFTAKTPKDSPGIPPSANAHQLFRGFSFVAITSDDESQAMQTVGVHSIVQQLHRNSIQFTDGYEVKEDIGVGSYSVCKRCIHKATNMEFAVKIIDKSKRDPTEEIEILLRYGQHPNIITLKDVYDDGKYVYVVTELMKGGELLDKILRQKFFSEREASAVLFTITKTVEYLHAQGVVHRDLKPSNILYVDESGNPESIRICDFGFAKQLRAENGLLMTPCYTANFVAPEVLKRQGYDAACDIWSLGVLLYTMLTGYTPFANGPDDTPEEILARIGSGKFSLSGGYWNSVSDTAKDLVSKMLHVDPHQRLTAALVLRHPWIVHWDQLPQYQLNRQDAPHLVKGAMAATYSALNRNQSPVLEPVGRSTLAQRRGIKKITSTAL

Structure (SMILES)	inhibition [1] [%]	inhibition [2] [%]	inhibition [3] [%]	inhibition [4] [%]	inhibition [5] [%]	inhibition [6] [%]	inhibition [7] [%]	inhibition [8] [%]	inhibition [9] [%]
CNc1cc(Oc2cc(C(=O)Nc3cc(N4CCN(C)CC4)cc(C(F)(F)F)c3)ccc2C)ncn1	48.4	–	–	–	–	–	–	–	–
CCN1CCN(Cc2ccc(NC(=O)c3ccc(C)c(Oc4ccnc5[nH]ccc45)c3)cc2C(F)(F)F)CC1	–	14.9	14.8	82.5	-0.1	-0.8	13.1	11.4	39.8
CNc1cc(Oc2cc(C(=O)Nc3cc(-n4cnc(C)c4)cc(C(F)(F)F)c3)ccc2C)ncn1	51.8	–	–	–	–	–	–	–	–
CCN1CCN(Cc2ccc(NC(=O)c3ccc(C)c(/C=C/c4cnc5[nH]ccc5c4OC)c3)cc2C(F)(F)F)CC1	–	32.5	11.6	82.2	6.2	19.3	28.3	15.3	40.3
